Results published in paper PMC9059984 (RSC Advances, 2019).
Numbering of substitutions follows the chain as printed.

Legend:
Format in all cases: biochemical
[1] = tested on: sDTE (Sinorhizobium sp. D-tagatose 3-epimerase); experiment: Michaelis-Menten non-linear regression; details: optimum pH 8.0 (Tris-HCl) and 50 °C; Mn2+
Summary of the method: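 Enzyme expressed from pET28a(+) in E. coli BL21(DE3) (0.5 mM IPTG, 16 °C, 20 h), purified on Ni-NTA then Resource Q. Standard assay: 20 mM Tris–HCl pH 8.0, 1 μM Mn2+, 0.5 μM enzyme, 50 °C, 10 min; stopped by boiling 5 min; sugars by HPLC-ELSD. Kinetics used four ketose substrates, with Michaelis–Menten non-linear fit; three repeats, mean ± S.D.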

[2] = molecular target: T1, sDTE (Sinorhizobium sp. D-tagatose 3-epimerase) (Sinorhizobium sp., UniProt Z9YNK1L8X5, M9A); experiment: D-sorbose formation by HPLC, relative activity; details: […] g/L D-tagatose, […] Mn2+, […] enzyme, pH […] °C, […] min
T1 sequence (Z9YNK1L8X5 1-293 M9A): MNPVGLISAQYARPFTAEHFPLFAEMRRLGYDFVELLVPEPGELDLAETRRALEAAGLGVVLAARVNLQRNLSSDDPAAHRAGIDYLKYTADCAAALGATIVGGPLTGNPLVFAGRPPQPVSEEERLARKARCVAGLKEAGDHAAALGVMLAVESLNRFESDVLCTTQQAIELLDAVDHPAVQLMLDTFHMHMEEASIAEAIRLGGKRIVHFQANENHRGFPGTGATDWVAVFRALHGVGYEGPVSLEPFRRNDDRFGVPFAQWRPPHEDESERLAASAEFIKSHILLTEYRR

[3] = molecular target: T2, sDTE (Sinorhizobium sp. D-tagatose 3-epimerase) (Sinorhizobium sp., UniProt Z9YNK1L8X5, R65G); experiment: D-sorbose formation by HPLC, relative activity; details: […] g/L D-tagatose, […] Mn2+, […] enzyme, pH […] °C, […] min
T2 sequence (Z9YNK1L8X5 1-293 R65G): T1 sequence (Z9YNK1L8X5 1-293 M9A) with A9M, R65G

Structure (SMILES) | Km [1] [mM] | D-sorbose formation by HPLC, relative activity [2] | D-sorbose formation by HPLC, relative activity [3]
OCC1(O)OC[C@@H](O)[C@@H](O)[C@@H]1O (stereo partly drawn) [D-Fructose] | 54.7 ± 1.3 | – | –
O=C(CO)[C@H](O)[C@H](O)[C@H](O)CO [D-Allulose] | 39.8 ± 1.7 | – | –
OCC1(O)OC[C@@H](O)[C@H](O)[C@@H]1O (stereo partly drawn) [D-Tagatose] | 26 ± 1.2 | the mutation of R65G and M9A abolished the catalytic activity toward D-tagatose | the mutation of R65G and M9A abolished the catalytic activity toward D-tagatose
OCC1(O)OC[C@@H](O)[C@H](O)[C@H]1O (stereo partly drawn) [D-Sorbose] | 83 ± 4.3 | – | –
